# Lmaj promast: inhibitors of Leishmania major promastigote growth; Leishmania major promastigotes, resazurin fluorescence viability; inhibition, % at 10 µM; hit rate 9% among 200,000; AID 1063; in the data active = inhibition above about 50%;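 note: promastigotes grown with compound for 44 hours at 28 °C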
# KCC2 mod: modulators of human KCC2 chloride dependent transport. Q9H2X9. KCC2 cells, thallium flux FluoZin-2 fluorescence. B-score of Tl+ flux slope (higher = more flux/activation; lower = inhibition) at 10 µM. hit rate 2.2% among 190,000;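 active = thallium flux slope and its plate-corrected score both differing from the plate sample mean at a set confidence after two filtering rounds, in either direction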;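 note: slope of fluorescence scaled to starting intensity during 10 to 20 s after thallium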
# ROMK mod: modulates human ROMK potassium channel activity; hit rate 2% among 130,000; P48048; Tet-inducible ROMK, thallium flux fluorescence; actives lie on both sides; AID 1918; B-score at 10 µM;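 active = signal ratio slope over the read window, or its plate-corrected B-score, at least 3 SD from the plate mean, either direction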;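 note: B-score of the F/F0 ratio slope over 7 to 12 s after thallium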
# Target sequence (P48048 whole entry, looked up): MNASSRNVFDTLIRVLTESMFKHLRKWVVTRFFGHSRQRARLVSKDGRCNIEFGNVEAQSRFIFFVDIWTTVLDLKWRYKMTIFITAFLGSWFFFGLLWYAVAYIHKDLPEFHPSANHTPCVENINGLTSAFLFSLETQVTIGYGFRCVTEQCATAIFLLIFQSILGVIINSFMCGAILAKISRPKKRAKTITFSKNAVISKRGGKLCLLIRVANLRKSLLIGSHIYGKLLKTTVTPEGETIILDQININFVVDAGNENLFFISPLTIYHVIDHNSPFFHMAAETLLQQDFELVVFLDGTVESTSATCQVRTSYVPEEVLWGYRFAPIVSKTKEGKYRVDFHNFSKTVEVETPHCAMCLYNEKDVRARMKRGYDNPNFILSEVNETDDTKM
# WT yeast gro inh: growth inhibition of WT yeast, mitochondrial fusion screen | hit rate 2.1% among 190,000 | mitochondrial fusion phenotypic screen, WT strain | inhibition, % at 10 µM; in the data active = inhibition above about 58%; tested in S. cerevisiae
# Diaph inh CS: diaphorase inhibition or chemical oxidation counter-screen | diaphorase resazurin-to-resorufin fluorescence, NADH, 16 min; bacterial (C. kluyveri) enzyme, not human | inhibition, % at 20 µM | hit rate 0.69% among 190,000 | AID 1217;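 active = primary screen inhibition at 20 µM above a set limit, cut at about 50% in these data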;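 note: plate controls were DMSO with full reaction for no effect and wells lacking NADH for full effect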
#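 Test system: diaphorase enzyme from Clostridium kluyveri; amount: diaphorase at 0.14 U/mL in enzyme working solution; detection: fluorescence of resorufin formed from resazurin, Ex 544/Em 590 nm; times: reaction incubation of 16 min at room temperature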
# Diaph act CS: diaphorase activation or chemical reduction counter-screen; Diaphorase/resazurin coupled assay, resorufin fluorescence, 16 min; active compounds read high; 1 = vehicle wells, 0 = NADH-free wells; activation factor at 20 µM; hit rate 0.005% among 190,000; AID 1229;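 active = diaphorase activity raised at least twofold by the compound at 20 µM; inactive = activation factor below 2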
#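 Material: purified diaphorase enzyme from Clostridium kluyveri; Also added: 0.114 mM NADH and 0.1 mM resazurin, final amounts; Doses: single compound dose of 20 µM, 1% DMSO final; Times: 16 min enzyme reaction, ambient temperature; Detection: resorufin fluorescence, excitation 544 nm, emission 590 nm; Measure: increased resorufin signal from activators or reducing compounds.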
# * = called active by the depositor; i = inactive; x = no result shown. A selection: hits, their analogues and other compounds. The true share with any hit is near 12%.
SMILES,Lmaj promast,KCC2 mod,ROMK mod,WT yeast gro inh,Diaph inh CS,Diaph act CS
O=C(c1ccccc1)C1CCCN(Cc2nc(-c3cnccn3)no2)C1 (stereo unspecified),-4,0.11,-0.49,-11,7,0.9
Cc1nn(C)cc1/C=C1/CC2C3CC=C4CC(O)CCC4(C)C3CCC2(C)C1=O (stereo unspecified),5,-0.83,x,x,x,x
CCN1CCN(C(=O)COc2ccc(S(=O)(=O)N(C)Cc3ccccc3)cc2)CC1,99*,-1.2,-1.7,-2,11,0.9
O=C1NC(=S)N(c2ccccc2)C(=O)C1C(c1ccncc1)C1C(=O)NC(=S)N(c2ccccc2)C1=O (stereo unspecified),-7,-0.17,0.19,0,18,0.8
Cc1ccc(C2N(c3ccccn3)C(=O)C3CCCN32)o1 (stereo unspecified),-1,-0.17,0.18,10,12,0.9
O=C(COC(=O)c1ccc(O)cc1)Nc1ccc(Cl)cc1C(=O)c1ccccc1,7,-0.059,x,77*,17,0.8
O=C(c1ccc(Cl)cc1)C1CCCN(Cc2ccc3nonc3c2)C1 (stereo unspecified),85*,x,-1,56,8,0.9
O=c1[nH]c2ccccc2c(=O)n1-c1ccc(Cl)cc1Cl,-4,-0.44,0.036,4,8,0.9
c1ccc(CN2CCN(Cc3ccc4c(c3)OCCO4)CC2)cc1,80*,-0.53,0.018,24,8,0.9
CCC12C=CCN3CCC4(c5cc(Br)c(OC)cc5N(C)C4C(O)(C(=O)OC)C1OC(C)=O)C32 (stereo unspecified),19,-0.18,x,7,11,0.9
NC(=O)CS(=O)C(c1ccccc1)c1ccccc1 (stereo unspecified),x,0.024,x,0,10,0.9
COc1ccc(-n2cnc3cc(C(=O)N4CCC5(CC4)OCCO5)ccc32)cc1,-1,0.52,1.7,3,5,0.9
CCOC(=O)c1c(C)n(Cc2ccccc2)c2ccc(OCC(O)Cn3nc(C)nc3C)cc12 (stereo unspecified),12,0.048,x,7,25,0.8
CCn1c(P(C)(=O)O)nc2ccccc21,-4,0.4,x,-4,3,1
O=C(c1ccccc1F)c1cn(Cc2ccccc2)c2ccccc12,54*,x,x,8,21,0.8
O=c1c2ccccc2nc(SCC2CCCCO2)n1-c1ccccc1 (stereo unspecified),76*,-0.7,0.37,14,8,0.9
CCOC(=O)N(C)c1ccc(C(O)(C(=O)OCC)C(F)(F)F)cc1 (stereo unspecified),99*,-0.69,x,-3,10,0.9
CN1CCN(c2nc3ccccc3o2)CC1,x,0.071,x,x,x,x
CCN(C(=O)Oc1ccccc1)c1ccc(C(O)(C(=O)OC)C(F)(F)F)cc1 (stereo unspecified),99*,-0.43,x,4,16,0.8
Cc1ccc(CN2C3CCCC2CC(NC(=O)Nc2cccc(F)c2)C3)cc1 (stereo unspecified),96*,-0.23,-3.2,-8,4,1
Cc1nc2cc(C(F)(F)F)ccc2n1C1CCN(Cc2nnnn2CCc2ccccc2)CC1,98*,-1.5,-1.8,7,34,0.7
CC(=O)OC1(Cc2ccccc2)CN2CCC1c1ccccc12 (stereo unspecified),63*,0.034,-1.4,4,2,1
O=C(c1ccc(Cl)cc1)C1CCCN(Cc2cccc3ncccc23)C1 (stereo unspecified),81*,-0.84,-1.8,19,34,0.7
COc1cccc(CN2CCN(C(=O)COc3ccc4ccccc4c3)CC2)c1,48,-1.4,-1.6,15,21,0.8
O=C(Nc1ccccc1)NC1CC2CCC(C1)N2 (stereo unspecified),5,1.2,x,-10,10,0.9
SMILES,Lmaj promast,KCC2 mod,ROMK mod,WT yeast gro inh,Diaph inh CS,Diaph act CS
O=[N+]([O-])c1cc(F)c(N2CCCCCC2)cc1N1CCNCC1,101*,-0.073,-1.1,10,8,0.9
c1ccc2c(CN3CCN(C4CCCCC4)CC3)c[nH]c2c1,75*,0.78,-1,6,-18,1.2
Clc1cccc(Cl)c1C1N2CCCN12 (stereo unspecified),-4,x,-0.53,-6,9,0.9
COc1ccccc1CCNC1CCC(C)CC1 (stereo unspecified),77*,0.35,-1.8,-1,1,1
CCN(CC)CCNC(=O)c1c(O)c2ccccc2n(Cc2ccccc2)c1=O,89*,x,x,5,-2,1
Nc1nonc1C(=O)N/N=C/c1ccc([N+](=O)[O-])o1,83*,1.1,-0.62,-2,49,0.5
CCOC(=O)C(O)(c1ccc(N(CC)C(=O)OC)cc1)C(F)(F)F (stereo unspecified),98*,1.3,-0.13,-7,9,0.9
COc1cc(N)c(Cl)cc1C(=O)NC1CN2CCC1CC2 (stereo unspecified),x,-1.1,x,-1,11,0.9
COc1ccccc1CN1CCN(C(=O)COc2ccccc2)CC1,-5,-0.54,x,-7,21,0.8
O=[N+]([O-])c1ccc(N2CCNCC2)c2ncccc12,-4,0.73,x,5,25,0.7
c1ccc2c(CN3CCCCCCC3)c[nH]c2c1,98*,x,x,3,13,0.9
O=C(c1cccc2ccccc12)C1CCCN(Cc2ccon2)C1 (stereo unspecified),x,-0.24,x,x,x,x
CCOC(=O)c1nc2ccccc2c(=O)n1-c1cccc(C)c1,-5,1.4,1.1*,9,6,0.9
CCOC(=O)C1=C(NC(=S)NC(=O)c2ccccc2)c2ccccc2CC12CCCC2,13,3.2,-0.19,73*,25,0.7
CC(NCc1ccc(Cl)c(Cl)c1)C(O)c1ccccc1 (stereo unspecified),91*,0.73,-2.6,25,6,0.9
O=C(c1ccc(Cl)cc1)C1CCCN(Cc2cccc3cccnc23)C1 (stereo unspecified),83*,-0.18,-1.9,12,-11,1.1
CC(=O)N(C1=NCCCS1)c1ccc(F)cc1,13,0.51,x,3,22,0.8
COc1ccccc1Cn1c(SCC(=O)C(C)(C)C)nc2cc(C(=O)N3CCC4(CC3)OCCO4)ccc2c1=O,57*,-2.2,0.27,8,12,0.9
CC(=O)OC1N=C(c2ccc(Cl)cc2)c2cc(Br)ccc2NC1=O (stereo unspecified),30,0.82,x,4,15,0.9
CC(=NCc1cccnc1)c1c(O)n(-c2ccccc2)c(=O)[nH]c1=O,-4,0.42,x,15,17,0.8
O=CC(Cl)P(=O)(N1CCOCC1)N1CCOCC1 (stereo unspecified),x,0.1,-0.11,x,x,x
CN(C)c1ccc(/C=C/c2cc[n+](C)c3ccccc23)cc1,100*,-0.6,-0.055,78*,-38,1.4
